We go through seven compounds from ChEMBL document CHEMBL1125357, “Gonadotropin-releasing hormone antagonists with N omega-triazolylornithine, -lysine, or -p-aminophenylalanine residues at positions 5 and 6” (J Med Chem, 1992).

Data set [1] concerns the target T1, Gonadotropin-releasing hormone receptor (Homo sapiens, UniProt P30968).
T1 sequence (P30968 whole entry): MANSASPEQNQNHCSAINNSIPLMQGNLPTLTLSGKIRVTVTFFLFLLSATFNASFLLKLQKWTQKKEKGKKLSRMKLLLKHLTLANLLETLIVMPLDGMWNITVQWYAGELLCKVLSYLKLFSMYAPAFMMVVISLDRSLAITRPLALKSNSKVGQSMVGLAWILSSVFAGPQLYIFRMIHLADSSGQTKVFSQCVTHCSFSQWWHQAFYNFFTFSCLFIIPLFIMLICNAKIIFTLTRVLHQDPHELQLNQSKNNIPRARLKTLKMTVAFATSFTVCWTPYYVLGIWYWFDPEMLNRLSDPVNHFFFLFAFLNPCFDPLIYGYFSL
Briefly: The binding affinity towards Gonadotropin-releasing hormone receptor.

The nature of data set [2]: Retention time of the compound. It counts as ADME. The procedure, abridged: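 Peptide (0.5 mg/mL, 10 μL) was loaded in TEAP pH 7.0/CH3CN (76/24), acidified with H3PO4 where insoluble. Elution used a 30-48% CH3CN gradient over 30 min at 1.5 mL/min. Retention time is reported in minutes.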

By Kd is commonly meant the concentration at which binding is half-saturated.

The structures appear in SMILES notation. Starred links: 1 amine or outer side, 2 acyl side, 3 side chain; linkers in the order of their positions; H or OH if unused. Non-standard residues stand in square brackets, D forms with d. Residues, ends and D or L forms follow the SMILES beside them. *: point of attachment. Phe(4-NH(5-NH2triazol-3-yl)) = Nc1nc(Nc2ccc(C[C@H](N)C(=O)O)cc2)n[nH]1; dNva(5-oxo-5-(4-MeOPh)) = COc1ccc(C(=O)CC[C@@H](N)C(=O)O)cc1; X1 = Nc1nc(Nc2ccc(C[C@@H](N[*:1])C(=O)[*:2])cc2)n[nH]1; Triazol3yl(1,2,4-5-NH2) = Nc1nc(*)n[nH]1; dPhe(4-Cl) = N[C@H](Cc1ccc(Cl)cc1)C(=O)O; d2Nal = N[C@H](Cc1ccc2ccccc2c1)C(=O)O; Lys(iPr) = CC(C)NCCCC[C@H](N)C(=O)O; d3Pal = N[C@H](Cc1cccnc1)C(=O)O; NMeL = CN[C@@H](CC(C)C)C(=O)O; Nicotinoyl = O=C(c1cccnc1)*; dOrn = NCCC[C@@H](N)C(=O)O; Orn = NCCC[C@H](N)C(=O)O

The compound `CC(=O)N[C@H](Cc1ccc2ccccc2c1)C(=O)N[C@H](Cc1ccc(Cl)cc1)C(=O)N[C@H](Cc1cccnc1)C(=O)N[C@@H](CO)C(=O)N[C@@H](CCCCNc1n[nH]c(N)n1)C(=O)N[C@H](CCCCNc1n[nH]c(N)n1)C(=O)N[C@@H](CC(C)C)C(=O)N[C@@H](CCCCNC(C)C)C(=O)N1CCC[C@H]1C(=O)NCC(N)=O` displayed a Kd in data set [1] of 0.86 nM. The compound further displayed an RT in data set [2] of 5.53 min.
On the same counts, the results for `CC(=O)N[C@H](Cc1ccc2ccccc2c1)C(=O)N[C@H](Cc1ccc(Cl)cc1)C(=O)N[C@H](Cc1cccnc1)C(=O)N[C@@H](CO)C(=O)N[C@@H](CCCNC(=N)N)C(=O)N[C@H](Cc1cccnc1)C(=O)N[C@@H](CC(C)C)C(=O)N[C@@H](CCCNC(=N)N)C(=O)N1CCC[C@H]1C(=O)N[C@H](C)C(N)=O` are 0.24 nM and 14.1 min.
The like results for `CC(=O)N[C@H](Cc1ccc2ccccc2c1)C(=O)N[C@H](Cc1ccc(Cl)cc1)C(=O)N[C@H](Cc1cccnc1)C(=O)N[C@@H](CO)C(=O)N[C@@H](CCCCNC(=O)c1cccnc1)C(=O)N[C@H](CCCCNC(=O)c1cccnc1)C(=O)N[C@@H](CC(C)C)C(=O)N[C@@H](CCCCNC(C)C)C(=O)N1CCC[C@H]1C(=O)N[C@H](C)C(N)=O` (Ac-[d2Nal][dPhe(4-Cl)][d3Pal]SK(Nicotinoyl)[dK](Nicotinoyl)L[Lys(iPr)]P[dA]-NH2) were, in that order, 0.35 nM and 13.6 min.
On the same counts, the results for `CC(=O)N[C@H](Cc1ccc2ccccc2c1)C(=O)N[C@H](Cc1ccc(Cl)cc1)C(=O)N[C@H](Cc1cccnc1)C(=O)N[C@@H](CO)C(=O)N[C@@H](CCCCNc1n[nH]c(N)n1)C(=O)N[C@H](CCCCNc1n[nH]c(N)n1)C(=O)N[C@@H](CC(C)C)C(=O)N[C@@H](CCCCNC(C)C)C(=O)N1CCC[C@H]1C(=O)N[C@H](C)C(N)=O` (Ac-[d2Nal][dPhe(4-Cl)][d3Pal]SK(Triazol3yl(1,2,4-5-NH2))[dK](Triazol3yl(1,2,4-5-NH2))L[Lys(iPr)]P[dA]-NH2) are 0.48 nM and 7.08 min.
Take `COc1ccc(C(=O)CC[C@@H](NC(=O)[C@H](CCCN=C(N)N)NC(=O)[C@H](CO)NC(=O)[C@@H](Cc2cccnc2)NC(=O)[C@@H](Cc2ccc(Cl)cc2)NC(=O)[C@@H](Cc2ccc3ccccc3c2)NC(C)=O)C(=O)N[C@@H](CC(C)C)C(=O)N[C@@H](CCCN=C(N)N)C(=O)N2CCC[C@H]2C(=O)N[C@H](C)C(N)=O)cc1` (Ac-[d2Nal][dPhe(4-Cl)][d3Pal]SR[dNva(5-oxo-5-(4-MeOPh))]LRP[dA]-NH2): the affinity in data set [1], expressed as Kd, was 0.67 nM. This compound yielded an RT in data set [2] of 22.8 min.
The like results for `CC(=O)N[C@H](Cc1ccc2ccccc2c1)C(=O)N[C@H](Cc1ccc(Cl)cc1)C(=O)N[C@H](Cc1cccnc1)C(=O)N[C@@H](CO)C(=O)N[C@@H](CCCNc1n[nH]c(N)n1)C(=O)N[C@H](CCCNc1n[nH]c(N)n1)C(=O)N[C@@H](CC(C)C)C(=O)N[C@@H](CCCCNC(C)C)C(=O)N1CCC[C@H]1C(=O)N[C@H](C)C(N)=O` (Ac-[d2Nal][dPhe(4-Cl)][d3Pal]S[Orn](Triazol3yl(1,2,4-5-NH2))[dOrn](Triazol3yl(1,2,4-5-NH2))L[Lys(iPr)]P[dA]-NH2) were, in that order, 0.21 nM and 6.2 min.
`CC(=O)N[C@H](Cc1ccc2ccccc2c1)C(=O)N[C@H](Cc1ccc(Cl)cc1)C(=O)N[C@H](Cc1cccnc1)C(=O)N[C@@H](CO)C(=O)N[C@@H](Cc1ccc(Nc2n[nH]c(N)n2)cc1)C(=O)N[C@H](Cc1ccc(Nc2n[nH]c(N)n2)cc1)C(=O)N(C)[C@@H](CC(C)C)C(=O)N[C@@H](CCCCNC(C)C)C(=O)N1CCC[C@H]1C(=O)N[C@H](C)C(N)=O` (Ac-[d2Nal][dPhe(4-Cl)][d3Pal]S[Phe(4-NH(5-NH2triazol-3-yl))][X1][NMeL][Lys(iPr)]P[dA]-NH2) showed an RT in data set [2] of 10.6 min.
